Experimental data from ChEMBL document CHEMBL1155114, “Kadcoccilactones A-J, triterpenoids from Kadsura coccinea” (J Nat Prod, 2008).
In brackets after ≈: the same amount, converted by molar mass.

Columns and labels:
[1] = tested on: A549; experiment: Cytotoxicity against human A549 cells after 72 hrs by MTT assay; format: functional, cell-based; conditions: A549, 72 h
Method in brief: (§1)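 Human tumor cells seeded in 96-well plates 24 h before treatment, then exposed continuously to a range of compound concentrations for 72 h. Inhibition of cell proliferation read by SRB or MTT staining as named in each line. IC50 derived. Adriamycin (ADR) included as positive control.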

[2] = tested on: K562; experiment: Cytotoxicity against human K562 cells after 72 hrs by SRB assay; format: functional, cell-based; conditions: K562, 72 h; method in brief: as §1
[3] = tested on: Bel-7402; experiment: Cytotoxicity against human Bel7402 cells after 72 hrs by MTT assay; format: functional, cell-based; conditions: Bel-7402, 72 h; method in brief: as §1
[4] = tested on: K562; experiment: Cytotoxicity against human K562 cells after 72 hrs by MTT assay; format: functional, cell-based; conditions: K562, 72 h; method in brief: as §1
[5] = tested on: Bel-7402; experiment: Cytotoxicity against human Bel7402 cells after 72 hrs by SRB assay; format: functional, cell-based; conditions: Bel-7402, 72 h; method in brief: as §1
[6] = tested on: A549; experiment: Cytotoxicity against human A549 cells after 72 hrs by SRB assay; format: functional; method in brief: as §1

SMILES	IC50 [1] [µg/mL]	IC50 [2] [µg/mL]	IC50 [3] [µg/mL]	IC50 [4] [µg/mL]	IC50 [5] [µg/mL]	IC [6] [µg/mL]
CC(=O)O[C@H]1CC([C@H](C)[C@H](O)[C@@H]2C[C@H](C)C(=O)O2)=C2CC[C@]3(O)C[C@]45OC(=O)C[C@@]4(O)OC(C)(C)[C@@H]5CC[C@H]3[C@]21C [KADCOCCILACTONE F]	> 100	> 100	> 100	> 100	> 100	>100
CC(=O)O[C@@H]1C[C@]2(C)[C@@H]([C@H](C)[C@H]3CC=C(C)C(=O)O3)CC[C@@]2(C)CCC[C@H]2C(C)(C)O[C@@H]3CC(=O)O[C@@]32CC1=O [KADSUPHILACTONE A]	96.6 (≈ 173 µM)	50.3 (≈ 90 µM)	> 100	50.3 (≈ 90 µM)	> 100	96.6
CC(=O)O[C@@H]1C[C@H]2C(C)(C)O[C@@H]3CC(=O)O[C@@]32C[C@@]2(O)CC[C@]34O[C@H](C5CC(C)C(=O)O5)[C@@H](C)[C@H]3C[C@H](O)[C@]4(C)[C@H]12 (stereo partly drawn) [KADCOCCILACTONE H]	> 100	> 100	> 100	> 100	> 100	>100
CC1=CC([C@H]2O[C@@]34[C@H](C[C@@H]5O[C@@]53[C@@H]3[C@H](O)C[C@H]5C(C)(C)O[C@@H]6CC(=O)O[C@@]65C[C@@]3(O)C[C@@H]4O)[C@@H]2C)OC1=O (stereo partly drawn) [KADCOCCILACTONE J]	> 100	> 100	> 100	> 100	> 100	>100
CC(=O)O[C@H]1C[C@@H]2[C@H](C)[C@@H](C3CC(C)C(=O)O3)O[C@@]23CC[C@]2(O)C[C@]45OC(=O)C[C@H]4OC(C)(C)[C@@H]5C[C@@H](O)[C@H]2[C@@]13C (stereo partly drawn) [KADCOCCILACTONE I]	> 100	> 100	> 100	> 100	> 100	>100
CC1=C[C@@H]([C@@H](O)[C@@H](C)[C@]23CC[C@@]4(CO2)[C@@H]2CC[C@H]5C(C)(C)O[C@@H]6CC(=O)O[C@@]65C[C@@]2(O)CC[C@@]43C)OC1=O [KADCOCCILACTONE G]	> 100	> 100	> 100	> 100	> 100	>100
COc1cccc2c1C(=O)c1c(O)c3c(c(O)c1C2=O)C[C@@](O)(C(=O)CO)C[C@@H]3O[C@H]1C[C@H](N)[C@H](O)[C@H](C)O1 [DOXORUBICIN]	0.025 (≈ 0.046 µM)	0.011 (≈ 0.0202 µM)	0.01 (≈ 0.0184 µM)	0.011 (≈ 0.0202 µM)	0.01 (≈ 0.0184 µM)	0.025
CC1=CC[C@@H]([C@@H](C)[C@@H]2CC[C@]3(O)[C@@H]4CC[C@H]5C(C)(C)O[C@@H]6CC(=O)O[C@@]65C[C@@]4(O)CC[C@]23C)OC1=O [KADCOCCILACTONE B]	> 100	> 100	> 100	> 100	> 100	>100
CC1=CC[C@@H]([C@@H](C)[C@@H]2CC=C3[C@@H]4CC[C@H]5C(C)(C)O[C@@H]6CC(=O)O[C@@]65C[C@@]4(OC=O)CC[C@@]32C)OC1=O [KADCOCCILACTONE D]	> 100	> 100	> 100	> 100	> 100	>100
CC1=CC[C@@H]([C@@H](C)[C@]2(O)CC[C@@]3(C)[C@@H]4CC[C@H]5C(C)(C)O[C@@H]6CC(=O)O[C@@]65C[C@@]4(O)CC[C@@]32C)OC1=O [KADCOCCILACTONE A]	> 100	> 100	36.4 (≈ 70.5 µM)	> 100	36.4 (≈ 70.5 µM)	>100
CC1=C[C@@H]([C@@H](O)[C@@H](C)[C@H]2CC=C3[C@@H]4CC[C@H]5C(C)(C)O[C@@H]6CC(=O)O[C@@]65C[C@@]4(O)CC[C@@]32C)OC1=O [KADCOCCILACTONE E]	> 100	> 100	> 100	> 100	> 100	>100
CC1=C[C@H]([C@H](O)[C@H](C)[C@@H]2C[C@H]3O[C@]34[C@@H]3CC[C@@H]5C(C)(C)O[C@H]6CC(=O)O[C@]65C[C@]3(O)CC[C@@]24C)OC1=O [MICRANDILACTONE B]	> 100	> 100	> 100	> 100	> 100	>100
CC1=CC[C@@H]([C@@H](C)[C@@H]2CC[C@@]3(CO)[C@@H]4CC[C@H]5C(C)(C)O[C@@H]6CC(=O)O[C@@]65C[C@@]4(O)CC[C@]23C)OC1=O [KADCOCCILACTONE C]	> 100	53.3 (≈ 103 µM)	> 100	53.3 (≈ 103 µM)	> 100	>100
